Structures are written as SMILES. ≈ marks a conversion by molar mass, not a printed value.

The target in one test is S. pneumoniae PBP2a/b. In words: PBP competition assay with Bocillin FL. The settings on record: S. pneumoniae R6 membranes; Bocillin FL 100 μM. In kind it is binding, Streptococcus pneumoniae. Put shortly:
(§1)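 S. pneumoniae R6 was grown on blood agar at 37°C under 5% CO2, then in BHI with agitation to A600 ~1.0. Cells in KPN buffer pH 7.5 were lysozyme-treated and French-pressed; membranes (30–40 μg protein) were used. Test compound 10 min at 30°C, then Bocillin FL 100 μM final for 20 min. SDS-PAGE fluorescence; IC50 from three assays of six concentrations.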

For a further test, the target named is H. influenzae PBP2 (Haemophilus influenzae, UniProt P44469). In words: PBP competition assay with Bocillin FL. In kind it is binding. Put shortly:
(§2)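 H. influenzae Rd grown in supplemented BHI at 35°C (A600 0.6–0.7). Cells in KPN buffer (20 mM K-phosphate, 140 mM NaCl, pH 7.5), lysozyme-treated 30 min, French-pressed; membranes at 150,000 × g. Used 100–120 μg membrane protein. Test compound 10 min at 30°C, then Bocillin FL 100 μM final for 20 min. Gel fluorescence band volumes; IC50 from three assays of six concentrations.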

The target of the next test is H. influenzae PBP4 (Haemophilus influenzae, UniProt P45161). Kind of test: PBP competition assay with Bocillin FL. In kind it is binding. Put shortly:
as §2

Another test concerns the target H. influenzae PBP5 (Haemophilus influenzae, UniProt P44466). Kind of test: PBP competition assay with Bocillin FL. It counts as binding. Put shortly: as §2
The target of another test is H. influenzae PBP3a/b (Haemophilus influenzae, UniProt P45059). Kind of test: PBP competition assay with Bocillin FL. In kind it is binding. Put shortly:
as §2

The target in the next test is H. influenzae PBP1a (Haemophilus influenzae, UniProt P31776). Kind of test: PBP competition assay with Bocillin FL. It counts as binding. Put shortly: as §2
The target of the next test is H. influenzae PBP1b (Haemophilus influenzae, UniProt P45345). In words: PBP competition assay with Bocillin FL. In kind it is binding. An outline of the steps: as §2
The target in another test is S. pneumoniae PBP2X (Streptococcus pneumoniae, UniProt P59676). Kind of test: PBP competition assay with Bocillin FL. It counts as binding. Put shortly: as §1
Another test has as its target S. pneumoniae PBP1a/b. In words: PBP competition assay with Bocillin FL. It counts as binding, Streptococcus pneumoniae. The following applies: S. pneumoniae R6 membranes; Bocillin FL 100 μM. An outline of the steps: as §1
A further test has as its system S. pneumoniae. In words: Broth microdilution MIC. In kind it is cell-based. The settings on record: Streptococcus pneumoniae. An outline of the steps: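 MICs by CLSI broth microdilution in cation-adjusted Mueller-Hinton broth plus 2.5% lysed horse blood. S. pneumoniae R6 grown on blood agar at 37°C under 5% CO2.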
A general note: Broth dilution looks for growth in wells or tubes with falling amounts of substance.

H. influenzae PBP3a/b, sequence (P45059 66-580 limits assumed): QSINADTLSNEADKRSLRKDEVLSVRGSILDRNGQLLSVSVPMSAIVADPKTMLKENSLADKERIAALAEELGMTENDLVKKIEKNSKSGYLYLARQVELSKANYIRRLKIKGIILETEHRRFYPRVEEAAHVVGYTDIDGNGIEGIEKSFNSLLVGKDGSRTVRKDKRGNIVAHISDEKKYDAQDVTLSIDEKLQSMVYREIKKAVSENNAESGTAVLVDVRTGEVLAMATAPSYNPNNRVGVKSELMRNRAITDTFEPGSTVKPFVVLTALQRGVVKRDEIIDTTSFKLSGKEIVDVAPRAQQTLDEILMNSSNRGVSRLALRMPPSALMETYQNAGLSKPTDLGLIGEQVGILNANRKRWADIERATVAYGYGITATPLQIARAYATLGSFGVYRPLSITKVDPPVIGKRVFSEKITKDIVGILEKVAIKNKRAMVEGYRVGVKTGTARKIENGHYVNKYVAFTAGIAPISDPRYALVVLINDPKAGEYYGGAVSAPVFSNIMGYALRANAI
H. influenzae PBP5, sequence (P44466 19-393): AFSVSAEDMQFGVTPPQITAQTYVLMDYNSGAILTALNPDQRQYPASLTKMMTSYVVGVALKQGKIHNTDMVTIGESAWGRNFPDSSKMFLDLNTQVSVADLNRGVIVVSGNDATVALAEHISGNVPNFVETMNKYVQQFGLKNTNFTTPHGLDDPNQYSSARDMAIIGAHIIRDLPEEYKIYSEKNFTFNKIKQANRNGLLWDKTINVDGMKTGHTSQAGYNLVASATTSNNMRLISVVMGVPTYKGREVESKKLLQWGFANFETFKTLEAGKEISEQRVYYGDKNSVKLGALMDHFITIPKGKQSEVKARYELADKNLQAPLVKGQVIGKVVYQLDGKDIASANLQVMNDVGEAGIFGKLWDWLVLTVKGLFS
S. pneumoniae PBP2X, sequence (P59676 whole entry): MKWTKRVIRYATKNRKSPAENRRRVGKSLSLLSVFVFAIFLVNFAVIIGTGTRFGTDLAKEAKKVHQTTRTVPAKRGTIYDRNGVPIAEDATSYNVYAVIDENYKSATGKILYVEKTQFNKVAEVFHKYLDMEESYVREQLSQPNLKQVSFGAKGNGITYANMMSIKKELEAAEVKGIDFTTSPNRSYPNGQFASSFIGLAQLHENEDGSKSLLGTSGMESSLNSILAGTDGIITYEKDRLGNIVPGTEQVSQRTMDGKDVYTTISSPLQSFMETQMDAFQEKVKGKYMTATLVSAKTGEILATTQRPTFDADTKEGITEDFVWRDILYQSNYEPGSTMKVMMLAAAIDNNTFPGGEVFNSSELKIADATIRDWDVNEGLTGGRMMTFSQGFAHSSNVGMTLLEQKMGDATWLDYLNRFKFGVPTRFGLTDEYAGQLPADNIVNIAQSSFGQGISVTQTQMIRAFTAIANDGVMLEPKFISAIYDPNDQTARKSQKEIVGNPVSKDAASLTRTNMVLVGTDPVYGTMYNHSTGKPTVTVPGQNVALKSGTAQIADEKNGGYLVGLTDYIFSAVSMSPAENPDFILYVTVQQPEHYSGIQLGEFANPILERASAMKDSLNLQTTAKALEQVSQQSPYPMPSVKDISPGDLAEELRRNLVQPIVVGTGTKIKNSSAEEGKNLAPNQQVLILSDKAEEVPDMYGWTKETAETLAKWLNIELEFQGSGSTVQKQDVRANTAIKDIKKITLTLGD
H. influenzae PBP1b, sequence (P45345 whole entry): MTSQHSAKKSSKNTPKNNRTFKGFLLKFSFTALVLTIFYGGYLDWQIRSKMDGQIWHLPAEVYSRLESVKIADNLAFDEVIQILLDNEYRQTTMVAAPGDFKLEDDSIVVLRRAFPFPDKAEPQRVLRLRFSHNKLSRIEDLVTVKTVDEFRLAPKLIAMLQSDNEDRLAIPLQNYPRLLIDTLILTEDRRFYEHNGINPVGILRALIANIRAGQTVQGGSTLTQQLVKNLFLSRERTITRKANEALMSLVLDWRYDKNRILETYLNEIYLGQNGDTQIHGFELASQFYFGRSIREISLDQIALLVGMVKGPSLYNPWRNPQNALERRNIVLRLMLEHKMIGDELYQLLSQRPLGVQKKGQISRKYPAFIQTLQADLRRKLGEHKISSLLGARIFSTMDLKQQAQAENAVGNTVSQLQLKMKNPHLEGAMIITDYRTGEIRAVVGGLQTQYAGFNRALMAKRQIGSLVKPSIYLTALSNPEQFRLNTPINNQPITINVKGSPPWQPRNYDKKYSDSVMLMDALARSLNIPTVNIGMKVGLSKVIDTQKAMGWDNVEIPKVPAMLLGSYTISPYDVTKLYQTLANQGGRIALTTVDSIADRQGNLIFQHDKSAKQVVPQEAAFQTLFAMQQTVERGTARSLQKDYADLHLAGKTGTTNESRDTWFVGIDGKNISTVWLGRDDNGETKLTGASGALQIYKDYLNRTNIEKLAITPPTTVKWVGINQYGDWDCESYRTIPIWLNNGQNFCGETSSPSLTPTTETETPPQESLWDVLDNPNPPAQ
H. influenzae PBP2, sequence (P44469 whole entry): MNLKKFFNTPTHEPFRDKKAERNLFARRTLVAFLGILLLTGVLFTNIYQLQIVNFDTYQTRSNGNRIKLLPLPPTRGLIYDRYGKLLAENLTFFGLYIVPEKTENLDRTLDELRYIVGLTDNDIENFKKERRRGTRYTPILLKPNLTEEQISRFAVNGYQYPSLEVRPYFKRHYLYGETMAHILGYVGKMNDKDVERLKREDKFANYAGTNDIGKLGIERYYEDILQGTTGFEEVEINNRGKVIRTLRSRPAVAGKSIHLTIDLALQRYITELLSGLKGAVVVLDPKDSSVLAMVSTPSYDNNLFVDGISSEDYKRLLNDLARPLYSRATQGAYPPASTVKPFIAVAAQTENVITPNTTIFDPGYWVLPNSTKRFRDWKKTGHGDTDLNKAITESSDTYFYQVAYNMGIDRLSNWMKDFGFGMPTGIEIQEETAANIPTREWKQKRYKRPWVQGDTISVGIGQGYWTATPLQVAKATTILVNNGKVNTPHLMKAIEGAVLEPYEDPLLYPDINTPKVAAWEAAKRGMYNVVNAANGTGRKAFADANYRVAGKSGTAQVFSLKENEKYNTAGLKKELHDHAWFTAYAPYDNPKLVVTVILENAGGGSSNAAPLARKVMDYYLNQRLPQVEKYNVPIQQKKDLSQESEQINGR
H. influenzae PBP1a, sequence (P31776 whole entry): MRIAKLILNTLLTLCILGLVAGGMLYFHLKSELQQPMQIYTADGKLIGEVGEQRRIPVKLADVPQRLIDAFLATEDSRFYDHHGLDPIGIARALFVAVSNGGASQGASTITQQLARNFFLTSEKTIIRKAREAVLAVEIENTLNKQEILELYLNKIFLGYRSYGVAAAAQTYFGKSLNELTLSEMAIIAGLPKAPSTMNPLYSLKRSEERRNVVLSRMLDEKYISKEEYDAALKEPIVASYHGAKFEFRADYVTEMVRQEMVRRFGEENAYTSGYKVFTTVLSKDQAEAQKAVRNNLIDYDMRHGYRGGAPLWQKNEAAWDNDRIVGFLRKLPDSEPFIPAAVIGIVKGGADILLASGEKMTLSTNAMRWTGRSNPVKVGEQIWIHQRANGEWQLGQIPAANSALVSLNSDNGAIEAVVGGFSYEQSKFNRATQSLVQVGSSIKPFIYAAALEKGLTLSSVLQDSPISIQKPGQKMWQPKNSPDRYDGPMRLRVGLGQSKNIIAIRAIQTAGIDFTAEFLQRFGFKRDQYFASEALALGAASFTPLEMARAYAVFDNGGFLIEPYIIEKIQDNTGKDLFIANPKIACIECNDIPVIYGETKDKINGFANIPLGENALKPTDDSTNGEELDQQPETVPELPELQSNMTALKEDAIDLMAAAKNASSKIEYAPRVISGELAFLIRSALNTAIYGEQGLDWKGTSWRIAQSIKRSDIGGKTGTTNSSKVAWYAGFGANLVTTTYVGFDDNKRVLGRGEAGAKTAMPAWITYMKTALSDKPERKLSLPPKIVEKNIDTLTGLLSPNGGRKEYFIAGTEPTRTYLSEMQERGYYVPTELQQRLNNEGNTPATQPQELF
H. influenzae PBP4, sequence (P45161 27-479): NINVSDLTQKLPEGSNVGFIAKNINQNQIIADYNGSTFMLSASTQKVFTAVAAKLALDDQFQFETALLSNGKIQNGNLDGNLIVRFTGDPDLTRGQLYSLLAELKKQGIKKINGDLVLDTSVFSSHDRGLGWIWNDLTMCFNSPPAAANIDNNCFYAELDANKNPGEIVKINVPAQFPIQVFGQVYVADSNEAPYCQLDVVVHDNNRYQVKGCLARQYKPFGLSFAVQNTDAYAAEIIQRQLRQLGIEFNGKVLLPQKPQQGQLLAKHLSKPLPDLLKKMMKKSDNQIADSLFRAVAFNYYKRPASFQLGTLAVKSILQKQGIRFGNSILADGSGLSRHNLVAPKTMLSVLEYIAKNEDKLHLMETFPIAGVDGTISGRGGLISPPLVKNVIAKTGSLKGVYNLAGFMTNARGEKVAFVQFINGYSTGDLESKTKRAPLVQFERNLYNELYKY

As to `NC(=O)[C@@H]1CC[C@@H]2CN1C(=O)N2OS(=O)(=O)O` [AVI, avibactam], the “Relative binding (IC50) for PBP 2a/b” value on S. pneumoniae PBP2a/b is greater than 64 µg/mL. Besides, the IC50 on H. influenzae PBP2 was 11.3 µM; at H. influenzae PBP4, greater than 121 µM; at H. influenzae PBP5, greater than 121 µM; on H. influenzae PBP3a/b it was greater than 121 µM; at H. influenzae PBP1a it was greater than 121 µM; at H. influenzae PBP1b, greater than 121 µM. The same compound displayed an IC50 on S. pneumoniae PBP2X greater than 241 µM. Moreover, the “Relative binding (IC50) for PBP 1a/b” value on S. pneumoniae PBP1a/b is greater than 64 µg/mL. In addition, it took 256 µg/mL (≈ 965 µM) to inhibit growth with S. pneumoniae (MIC).

What is called IC50 is the point on the concentration scale where inhibition reaches its midpoint. Read a low IC50 as greater potency. As usually defined, the MIC is the lowest concentration that inhibits growth of the organism.

The values above are taken from publication PMC4750707 (Antimicrobial Agents and Chemotherapy, 2016).
